The source of these data is ChEMBL document CHEMBL4610093, “Bioreductively Activatable Prodrug Conjugates of Combretastatin A-1 and Combretastatin A-4 as Anticancer Agents Targeted toward Tumor-Associated Hypoxia” (J Nat Prod, 2020).

Data set [1] has as its system 4T1. The data set is described as follows: Induction in necrosis in tumor of BALB/C mouse implanted with mouse 4T1 cells harboring firefly luciferase reporter gene at 120 mg/kg, ip measured after 72 to 96 hrs by hematoxylin and eosin staining based assay (reference value: 46%). It counts as functional. On the technique in general: A reporter such as luciferase makes a cellular process visible.

Data set [2] concerns 4T1. The data set is described as follows: Induction of vascular damage in mouse 4T1 cells harboring firefly luciferase reporter gene implanted BALB/C mouse assessed as reduction in light emission at 120 mg/kg, ip measured after 4 hrs by Bioluminescence imaging analysis. The data set is classed as functional. More on the design: scale not given: the % may be the effect or the level left. A digest of the protocol:
(§1)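 Orthotopic 4T1-luc mammary fat pad tumours (10–12 mm) in female BALB/c mice. Single IP dose of 120 mg/kg in saline given right after baseline imaging. Dynamic BLI over about 20 min after subcutaneous D-luciferin (120 mg/kg), repeated with fresh luciferin at 4, 24 and 48 h. Signal compared by area under the light emission curve.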

The subject of data set [3] is 4T1. The data set is described as follows: Induction of vascular damage in mouse 4T1 cells harboring firefly luciferase reporter gene implanted BALB/C mouse assessed as reduction in light emission at 120 mg/kg, ip measured up to 72 hrs by Bioluminescence imaging analysis. The data set is classed as functional. On the set-up: scale not given: the % may be the effect or the level left. A digest of the protocol: as §1

Data set [4] relates to A549. The data set is described as follows: Cytotoxicity against human A549 cells incubated for 52 hrs in oxic condition by sulforhodamine B assay. It counts as functional. To be noted: A549, 52 h. A digest of the protocol:
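Normoxic arm: A549 cells at 6000 cells/well, 2 h attachment. Serial dilutions from DMSO stocks, top final concentration 50 µg/mL, in duplicate. Drug exposure 4 h under 95% air/5% CO2, then 48 h aerobic culture. Cytotoxicity read by SRB.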
(In general: The SRB assay estimates cell density from bound dye.)

A short description of data set [5]: Inhibition of bovine brain tubulin polymerisation preincubated for 15 mins followed by GTP addition and measured for 20 mins by turbidimetry based spectrophotometric method. On the set-up: species or system Bos taurus. Summed up: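 Bovine brain tubulin at 1.0 mg/mL (10 µM) in 0.8 M monosodium glutamate (pH 6.6) with 4% DMSO and compound. Preincubated 15 min at 30 °C, chilled, then 0.4 mM GTP added. Temperature jumped from 0 to 30 °C; turbidity at 350 nm followed for 20 min. IC50 is the concentration halving extent of assembly.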

Another data set has as its target Tubulin (Homo sapiens) (UniProt P68371+Q9H4B7+P0DPH7+P68366+Q13509+Q71U36+P04350+Q3ZCM7+P07437+P68363+Q9BQE3+Q6PEY2+Q13885+Q9BVA1+Q9BUF5). The data set is described as follows: Inhibition of [3H]colchicine binding to tubulin (unknown origin) at 5 uM incubated for 10 mins by scintillation counting relative to control. The data set is classed as protein-complex assay. Summed up: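 Purified tubulin at 1.0 µM with 5.0 µM [3H]colchicine, in 1.0 M monosodium glutamate (pH 6.6), 0.5 mg/mL BSA, 0.1 M glucose-1-phosphate, 1.0 mM MgCl2, 1.0 mM GTP and 5% DMSO. Incubated 10 min at 37 °C, then filter-bound radioactivity counted. Percent inhibition taken against no-inhibitor controls, corrected for filter binding without tubulin.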

Data set [6] is described as follows: Stability of the compound in pH 7.4 potassium phosphate buffer assessed as compound hydrolysis after 24 to 48 hrs. It counts as physicochemical.
Data set [7] has as its target T1, NADPH-cytochrome P450 oxidoreductase (Rattus norvegicus, UniProt P00388).
T1 sequence (P00388 whole entry): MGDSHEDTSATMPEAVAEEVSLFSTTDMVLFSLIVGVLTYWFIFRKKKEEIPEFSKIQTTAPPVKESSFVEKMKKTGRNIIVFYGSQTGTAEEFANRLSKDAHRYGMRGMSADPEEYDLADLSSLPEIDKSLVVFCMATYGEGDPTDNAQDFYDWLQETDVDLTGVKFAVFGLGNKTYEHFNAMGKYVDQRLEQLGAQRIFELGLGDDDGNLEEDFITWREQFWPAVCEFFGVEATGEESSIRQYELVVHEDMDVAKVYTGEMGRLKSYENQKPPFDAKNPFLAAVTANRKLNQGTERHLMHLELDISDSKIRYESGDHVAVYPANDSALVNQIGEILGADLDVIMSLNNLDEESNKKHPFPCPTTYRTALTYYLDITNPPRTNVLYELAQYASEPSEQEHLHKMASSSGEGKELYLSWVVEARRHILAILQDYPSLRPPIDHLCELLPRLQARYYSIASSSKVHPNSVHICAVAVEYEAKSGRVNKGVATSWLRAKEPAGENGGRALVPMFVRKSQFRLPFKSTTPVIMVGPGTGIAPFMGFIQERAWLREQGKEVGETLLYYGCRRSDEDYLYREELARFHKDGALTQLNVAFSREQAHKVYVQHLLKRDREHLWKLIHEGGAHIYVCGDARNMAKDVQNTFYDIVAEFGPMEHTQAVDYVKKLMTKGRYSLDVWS
The data set is described as follows: Substrate activity at rat NADPH-cytochrome P450 oxidoreductase expressed in supersomes assessed as compound cleavage after 90 mins in anaerobic condition by HPLC analysis. The note with it: read-out: Drug degradation. A digest of the protocol:
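Rat POR supersomes (0.006 U) with 0.8 mM NADPH, acting on compound diluted from 10 mM DMSO stock into 200 mM potassium phosphate pH 7.4 with 0.1% Triton X-100 and 400 µM protocatechuic acid. Made anaerobic by N2 evacuation/sparging plus 0.08 U protocatechuate dioxygenase. Incubated at 37 °C, quenched with acetonitrile, quantified by HPLC against standard curves; no-POR controls.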

Data set [8] can be described thus: Stability of the compound in pH 7.4 potassium phosphate buffer assessed as spontaneous compound hydrolysis measured for 150 mins. The data set is classed as physicochemical. The note with it: pH 7.4, 2.5 h.
The subject of data set [9] is A549. The data set is described as follows: Ratio of GI50 for human A549 cells in oxic condition to GI50 for anoxic condition. It counts as functional. Summed up: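 A549 cells at 6000 cells/well. Drug exposure 4 h either anaerobic (≤10 ppm O2, preconditioned medium and plates) or under 95% air/5% CO2, then 48 h aerobic. SRB cytotoxicity read in duplicate, top final concentration 50 µg/mL. Ratio taken as oxic over anoxic value.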

The test system of data set [10] is A549. The data set is described as follows: Cytotoxicity against human A549 cells incubated for 4 hrs in anoxic condition followed by oxic exposure for 48 hrs by sulforhodamine B assay. The data set is classed as functional. Summed up:
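Anoxic arm: A549 cells handled in an anaerobic chamber (≤10 ppm O2) with medium and plates preconditioned ≥48 h. 6000 cells/well, 2 h attachment. Serial dilutions from DMSO stocks, top final concentration 50 µg/mL, in duplicate. 4 h anaerobic drug exposure, then 48 h aerobic, then SRB readout.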

Bounds are passed on as bounds.

What is called GI50 is the concentration at which growth is held to half of that of the control. Broadly, the IC50 is the concentration at which inhibition is half-maximal. In general, inhibition refers to the percentage by which the read-out fell short of the control.

As for `COc1ccc(/C=C\c2cc(OC)c(OC)c(OC)c2)cc1OP(=O)([O-])[O-].[Na+].[Na+]` [FOSBRETABULIN DISODIUM], the Activity is given as 70% in the data set with 4T1 [1], more than 99% in the data set on 4T1 [2] and more than 90% in the data set on 4T1 [3].
Regarding `COc1ccc(/C=C\c2cc(OC)c(OC)c(OC)c2)c(OC(C)(C)c2ccc([N+](=O)[O-])s2)c1O`, the GI50 is 6000 nM in the data set on A549 [4] and 480 nM with A549 [10]. In [5], this compound came in with an IC50 of 1300 nM. On Tubulin (Homo sapiens), this compound yielded an inhibition of 43%. Further, the Stability result in data set [6] is “Unstable”; in data set [8], “Stable”. The metabolised at 1.5 h in [7] was 100%. Further, in the data set on A549 [9], the RatioGI50 was determined as 12.5.
